Assay [1] has as its target T1, Orotidine 5'-phosphate decarboxylase (Saccharomyces cerevisiae S288c, UniProt P03962).
T1 sequence (P03962 whole entry): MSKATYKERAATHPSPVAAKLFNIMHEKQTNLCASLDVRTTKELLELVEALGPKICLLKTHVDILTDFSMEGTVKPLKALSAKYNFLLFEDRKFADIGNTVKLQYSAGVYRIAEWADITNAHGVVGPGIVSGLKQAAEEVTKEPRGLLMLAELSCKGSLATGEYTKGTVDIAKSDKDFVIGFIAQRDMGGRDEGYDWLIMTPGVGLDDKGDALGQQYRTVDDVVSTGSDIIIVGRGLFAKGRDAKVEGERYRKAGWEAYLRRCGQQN
Briefly: Inhibition of Saccharomyces cerevisiae uridine 5'-monophosphate synthase after overnight incubation at room temperature by VP-ITC microcalorimetry.

The target of assay [2] is T1, Orotidine 5'-phosphate decarboxylase. Briefly: Inhibition of Saccharomyces cerevisiae uridine 5'-monophosphate synthase.
Assay [3] concerns the target Orotidine 5'-phosphate decarboxylase (Methanobacterium thermoautotrophicum, UniProt O26232). Briefly: Inhibition of Methanothermobacter thermautotrophicus uridine 5'-monophosphate synthase after overnight incubation at room temperature by VP-ITC microcalorimetry. An outline of the steps:
(§1)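 Isothermal titration calorimetry with Mt ODCase (final 20 nM). Enzyme stock was kept in 50 mM Tris pH 7.5, 20 mM DTT, 40 mM NaCl overnight at rt. Assay buffer was degassed 50 mM Tris pH 7.5 with 1 mM DTT. Run at 55 °C, started by injecting 5 mM OMP in 50 mM Tris. Inhibitor series spanned 5–40 µM or 0.5–5 mM. Competitive Ki was derived from Ki(app) = Ki(1+[S]/KM).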

Assay [4] has as its target Orotidine 5'-phosphate decarboxylase (Methanobacterium thermoautotrophicum) (UniProt O26232). Kind of assay: Competitive inhibition of Methanothermobacter thermautotrophicus uridine 5'-monophosphate synthase after overnight incubation at room temperature by Lineweaver-Burke plot analysis. The method, boiled down:
as §1

Assay [5] is described as follows: Inhibition of Helicobacter pylori uridine 5'-monophosphate synthase after overnight incubation at room temperature by VP-ITC microcalorimetry. An outline of the steps:
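Reversible inhibition measured by ITC with Hp ODCase (final 60 nM) and 20 µM OMP substrate. Assay buffer was degassed 50 mM Tris pH 7.5 with 1 mM DTT. Inhibitor series were 0.25–1.5 µM or 0.25–2.5 mM. Ki was fitted as competitive from Ki(app) = Ki(1+[S]/KM).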

The target of assay [6] is T2, Orotidine phosphate decarboxylase (Plasmodium falciparum) (UniProt Q8T6J6).
T2 sequence (whole entry): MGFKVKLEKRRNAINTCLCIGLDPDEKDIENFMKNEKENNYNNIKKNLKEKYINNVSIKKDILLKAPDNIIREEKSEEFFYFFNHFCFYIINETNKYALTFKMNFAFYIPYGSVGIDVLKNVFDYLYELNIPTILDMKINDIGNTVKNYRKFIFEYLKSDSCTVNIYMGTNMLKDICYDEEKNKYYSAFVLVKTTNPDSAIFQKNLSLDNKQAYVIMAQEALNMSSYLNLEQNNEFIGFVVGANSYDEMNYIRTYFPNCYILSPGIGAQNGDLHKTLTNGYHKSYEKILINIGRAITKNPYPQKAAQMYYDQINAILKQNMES
The conditions noted are these: 0.5 to 5 mM.

The source made the active and inactive calls. No cut-off for these calls is given here.

Orotidine 5'-phosphate decarboxylase (Methanobacterium thermoautotrophicum), sequence (O26232 whole entry, looked up): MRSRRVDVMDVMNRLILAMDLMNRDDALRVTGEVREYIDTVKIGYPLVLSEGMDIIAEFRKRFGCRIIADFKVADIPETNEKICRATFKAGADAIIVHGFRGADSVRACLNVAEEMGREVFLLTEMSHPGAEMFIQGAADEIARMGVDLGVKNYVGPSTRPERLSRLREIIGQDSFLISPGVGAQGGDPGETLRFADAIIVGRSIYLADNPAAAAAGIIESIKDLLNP
Orotidine 5'-phosphate decarboxylase (Methanobacterium thermoautotrophicum, UniProt O26232), sequence (O26232 whole entry): as the sequence (O26232 whole entry, looked up) above

`O=c1cc(O)n([C@@H]2O[C@H](COP(=O)(O)O)[C@@H](O)[C@H]2O)c(=O)[nH]1`: the Ki (as a rule, the dissociation constant of the complex between target and ligand, obtained from inhibition or displacement) in assay [1] was determined as 0.009 nM; in assay [2], 8.8 pM.
Turning to `NC(=O)c1[nH]nc([C@@H]2O[C@H](COP(=O)(O)O)[C@@H](O)[C@H]2O)c1O`, the Ki in assay [1] was 5 nM; in assay [3] it was 6.2 µM; in assay [5] it was 130 nM. Also, in assay [4], the inhibition result is “Active”.
With `N#Cc1cc(=O)[nH]c(=O)n1[C@@H]1O[C@H](COP(=O)(O)O)[C@@H](O)[C@H]1O`, the inhibition result in assay [6] is “Active”.
